Publication PMC4324837 (Antiviral research, 2014)
Where a name gives a salt, the structure may show the parent alone. Numbered stars: 1 amine (or outer) side, 2 acyl side, 3 side chain; on linkers, the order of the positions; unused ones are H or OH. Bridge positions count the residues as written; N and C are the ends. Square brackets hold non-standard residues; d marks the D form. Peptide text beside a SMILES is read from it. I, II: the chains in the order shown. Actinocin(9to1) = Cc1c2oc3c(C)ccc(C(=O)[*:1])c3nc-2c(C(=O)[*:2])c(N)c1=O; NMeV = CN[C@H](C(=O)O)C(C)C; Sar = CNCC(=O)O

Experiments:
CMV AD169IE2-YFP [1] = experiment: High-content screen, IE2-YFP nuclear fluorescence in infected MRC5 cells; format: cell-based, Human cytomegalovirus; conditions: for reduction of YFP intensity: primary screen, screening dose (5μM printed elsewhere in the source); for activity at 5.6 µM: Human betaherpesvirus 5, MRC5, 16 h, read-out: YFP Intensity (%)
CMV AD169IE2-YFP [2] = experiment: in vitro; format: cell-based, Human cytomegalovirus; conditions: MRC5 cells; for Selective Ratio (CC50/EC50) / selectivity ratio: AD169IE2-YFP; for selectivity ratio: human, Selective Ratio (CC50/EC50)
[3] = CC50 / cell viability by NucGreen staining, MRC5 cells; format: cell-based, Human; conditions: human
CMV AD169 = experiment: Immunoblot of viral early protein US11 in infected MRC5 cells; format: cell-based, Human cytomegalovirus; conditions: MRC5, AD169-WT MOI 3, 20 hpi; for US11 protein level in infected cells: 50 or 500nM of respective compound
Summary of the method: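 MRC5 cells were pretreated 1 h at 37 °C with test compound or 0.1% DMSO, infected with wild-type AD169 (MOI 3), then washed once with DMEM before analysis.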

CMV = experiment: Addition of compound after infection; format: cell-based, Human cytomegalovirus; conditions: added up to 4hpi, data not shown
CMV TB40/EFLAG-YFP = experiment: EC50 of convallatoxin, clinical strain reporter virus in ARPE-19 cells; format: cell-based, Human cytomegalovirus; conditions: Human betaherpesvirus 5, ARPE-19
Summary of the method: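 ARPE-19 cells, 10,000/well in 96-well plates, got DMEM with test compound (0-10 nM) the next day, in sextuplicate. They were then infected with TB40/E FLAG-YFP (US28 replaced by FLAG-YFP; MOI 20). YFP+ cells were counted at 120 hpi on an Acumen eX3 cytometer, with positive meaning above 2 SD of background. % infection was set against DMSO-treated cells; EC50 came from a three-parameter log(inhibitor)-response fit of mean values.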

[4] = Cell viability by NucGreen staining, ARPE-19 cells; format: cell-based; conditions: human
Summary of the method: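 ARPE-19 cells, 10,000/well in 96-well plates, were exposed next day to test compound in DMEM, in sextuplicate. After 19 h, NucGreen dead-cell stain went into three of six wells per condition for 10 min at RT. Total cells were counted by fixing with 4% paraformaldehyde and adding NucGreen for 10 min. Signal was read on a fluorescent plate reader, and % viability was taken from NucGreen-positive counts of treated versus total cells.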

CMV AD169IE2-YFP [5] = experiment: Multi-cycle infection study, YFP+ cells under long-term convallatoxin treatment; format: cell-based, Human cytomegalovirus
Summary of the method: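 MRC5 cells, 10,000/well in 96-well plates, received DMEM with test compound (0, 5, 10 or 50 nM) in sextuplicate. In one plate this was followed immediately by AD169 IE2-YFP infection (MOI 0.5) or medium alone. In the other, cells were infected (MOI 0.5) or mock-infected for 36 h before compound-containing medium was added. IE2-YFP-positive cells were read on a fluorescent plate reader up to 168 hpi.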

[6] = Cell viability under prolonged treatment, uninfected MRC5 fibroblasts, NucGreen; format: cell-based, Human; conditions: human, uninfected MRC5 fibroblasts
Summary of the method: (§1)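 Uninfected MRC5 fibroblasts, 10,000/well in 96-well plates, were kept in DMEM with test compound (0, 5, 10 or 50 nM) in sextuplicate for up to 168 h. NucGreen dead-cell staining was read on a fluorescent plate reader. Percent viability used the total cell number of DMSO-treated wells as 100%, plotted at 72, 120 and 168 hpi.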

MRC5 cells [7] = experiment: as above; format: cell-based, Human; conditions: 5nM, throughout the timecourse (up to 168 hours)
Summary of the method: as §1

CMV AD169IE2-YFP [8] = format: cell-based, Human cytomegalovirus; conditions: MRC5, MOI 0.5, compound present until 24 hpi
MRC5 cells [9] = experiment: CC50 / cell viability by NucGreen staining, MRC5 cells; format: cell-based, Human; conditions: MRC5 cells, 0-5μM, 19 hours, NucGreen

With `CO[C@H]1[C@H](O)[C@H](O[C@H]2CC[C@@]3(C=O)[C@H](CC[C@@H]4[C@@H]3CC[C@]3(C)[C@@H](C5=CC(=O)OC5)CC[C@]43O)C2)O[C@@H](C)[C@@H]1O` [peruvoside] as the molecule, how does the “reduction of YFP intensity” value (CMV AD169IE2-YFP [1]) read?
The value was at most 70%.

What does the source list for `CC(=O)O[C@@H]1C[C@@]2(C)[C@H](c3ccoc3)C[C@H]3O[C@]32[C@]2(C)C(=O)C(O)=C3C(C)(C)C(=O)C=C[C@]3(C)[C@@H]12` [Anthothecol]?
activity at 5.6 µM (CMV AD169IE2-YFP [1]): 27.5 ± 0.55%; Selective Ratio (CC50/EC50) (CMV AD169IE2-YFP [2]): 0.4; Selective Ratio (CC50/EC50) (CMV AD169IE2-YFP [2]; listed as anthothecol): < 30; CC50 at 19 h [3]: 700 nM

For `CC[C@]1(O)C[C@H]2CN(CCc3c([nH]c4ccccc34)[C@@](C(=O)OC)(c3cc4c(cc3OC)N(C=O)[C@H]3[C@@](O)(C(=O)OC)[C@H](OC(C)=O)[C@]5(CC)C=CCN6CC[C@]43[C@@H]65)C2)C1` [Vincristine sulfate], which activity at 5.6 µM (CMV AD169IE2-YFP [1]) is on record?
The activity at 5.6 µM was 26.6 ± 0.53%.

What about the “Selective Ratio (CC50/EC50)” value (CMV AD169IE2-YFP [2]) of the same molecule?
Its value is 3.4.

What about the CC50 at 19 h [3] of the same molecule?
The CC50 at 19 h was 40 nM.

With `C[C@@H]1C[C@@H]([C@H](O)CC2CC(=O)NC(=O)C2)C(=O)[C@@H](C)C1` [Cycloheximide] as the molecule, how does the activity at 5.6 µM (CMV AD169IE2-YFP [1]) read?
Its activity at 5.6 µM is 11.2 ± 1.8%.

For `COc1cc2c(c(OC)c1OC)-c1ccc(OC)c(=O)cc1[C@@H](NC(C)=O)CC2` [Colchicine], which activity at 5.6 µM (CMV AD169IE2-YFP [1]) is on record?
The activity at 5.6 µM was 17.3 ± 0.34%.

And the CC50 at 19 h [3]?
Its CC50 at 19 h is over 5000 nM.

And the “US11 protein level in infected cells” value (CMV AD169)?
The value was “lower levels of US11”.

And the “effect on infection when added after infection” value (CMV)?
The value was “reduced infection”.

Which EC50 (CMV AD169IE2-YFP [2]; MOI 3, 1 h pretreatment, 0-5μM, 18 hpi) does the source give for `COc1ccc(C[C@H]2NC[C@H](O)[C@H]2OC(C)=O)cc1` [Anisomycin] here?
Its EC50 is 170 nM.

For `COc1cc([C@@H]2c3cc4c(c(O)c3C[C@H]3COC(=O)[C@@H]32)OCO4)cc(OC)c1OC` [β-peltatin], which activity at 5.6 µM (CMV AD169IE2-YFP [1]) is on record?
The activity at 5.6 µM was 20.5 ± 0.41%.

With `Cc1c2oc3c(C)ccc(C(=O)N[C@@H]4C(=O)N[C@H](C(C)C)C(=O)N5CCC[C@H]5C(=O)N(C)CC(=O)N(C)[C@@H](C(C)C)C(=O)O[C@@H]4C)c3nc-2c(C(=O)N[C@@H]2C(=O)N[C@H](C(C)C)C(=O)N3CCC[C@H]3C(=O)N(C)CC(=O)N(C)[C@@H](C(C)C)C(=O)O[C@@H]2C)c(N)c1=O` [Actinomycin D] (I: T[dV]P[Sar][NMeV] / II: T[dV]P[Sar][NMeV]; ester I:1-I:C, II:1-II:C; linker I:N-II:N via Actinocin(9to1)) as the molecule, how does the activity at 5.6 µM (CMV AD169IE2-YFP [1]) read?
Its activity at 5.6 µM is 5.8 ± 0.11%.

Which results are given for `C[C@@H]1O[C@@H](O[C@H]2CC[C@]3(C=O)[C@H]4CC[C@]5(C)[C@@H](C6=CC(=O)OC6)CC[C@]5(O)[C@@H]4CC[C@]3(O)C2)[C@H](O)[C@H](O)[C@H]1O` [Convallatoxin]?
activity at 5.6 µM (CMV AD169IE2-YFP [1]): 27.8 ± 0.87%; selectivity ratio (CMV AD169IE2-YFP [2]): > 454; CC50 at 19 h [3]: > 5000 nM; viability at 19 h, 5 µM [3]: 100%; EC50 (CMV TB40/EFLAG-YFP): 0.1 nM; viability at 19 h, 10 nM [4]: ~80%; US11 protein level in infected cells (CMV AD169): lower levels of US11; US11 expression (CMV AD169; convallatoxin 5-50nM (all concentrations)): blocked the expression of US11 at all concentrations; fluorescent expression relative to DMSO-treated cells (CMV AD169IE2-YFP [5]; 5nM, added at 0hpi, by 100hpi): approximately half; number of YFP+ cells compared to DMSO (CMV AD169IE2-YFP [5]; MRC5, MOI 0.5, 5, 10 or 50nM added simultaneously with virus (0hpi)): reduced the number of YFP+ cells in a dose-dependent manner; number of YFP+ cells (CMV AD169IE2-YFP [5]; MRC5, MOI 0.5, treatment of infected cells at 36hpi): significant decrease of YFP+ cells; viability at 120 h, 0.01 µM [6]: 79%; viability at 120 h, 0.05 µM [6]: 61%; viability at 168 h, 0.01 µM [6]: 91%; viability at 168 h, 0.05 µM [6]: 82%; effect on cell viability (MRC5 cells [7]): no detectable effect; YFP fluorescence (% infection vs DMSO) (CMV AD169IE2-YFP [8]; followed 9 days, ganciclovir 12μM): significant decrease in fluorescence; decrease in virus titer compared to ganciclovir treatment (CMV AD169IE2-YFP [8]; plaque assay of supernatants): ~10 fold

With `CN(C)C(=S)SSC(=S)N(C)C` [Thiram] as the molecule, how does the activity at 5.6 µM (CMV AD169IE2-YFP [1]) read?
Its activity at 5.6 µM is 14 ± 0.29%.

What about the “Selective Ratio (CC50/EC50)” value (CMV AD169IE2-YFP [2]) of the same molecule?
Its value is under 0.4.

And the “Selective Ratio (CC50/EC50)” value (CMV AD169IE2-YFP [2]; listed as thiram)?
The value was under 30.

And the CC50 at 19 h ([3]; MRC5 cells)?
Its CC50 at 19 h is 2200 nM.

With `CC[C@H]1CN2CCc3cc(OC)c(OC)cc3[C@@H]2C[C@@H]1C[C@H]1NCCc2cc(OC)c(OC)cc21` [emetine] as the molecule, how does the “reduction of YFP intensity” value (CMV AD169IE2-YFP [1]) read?
The value was 41%.

What does the source list for `COc1cc(C2c3cc4c(cc3C(O)C3COC(=O)C23)OCO4)cc(OC)c1O` (stereo not drawn) [4′-demethyl-epipodophyllotoxin]?
Selective Ratio (CC50/EC50) (CMV AD169IE2-YFP [2]): >1.5; CC50 (MRC5 cells [9]): > 5000 nM

Which activity at 5.6 µM (CMV AD169IE2-YFP [1]) does the source give for `COc1cc([C@@H]2c3cc4c(cc3[C@H](O)[C@H]3COC(=O)[C@H]23)OCO4)cc(OC)c1OC` [Podofilox] here?
The activity at 5.6 µM was 14.5 ± 0.31%.

What about the selectivity ratio (CMV AD169IE2-YFP [2]) of the same molecule?
The selectivity ratio was over 192.

And the CC50 at 19 h ([3]; MRC5 cells)?
The CC50 at 19 h was over 5000 nM.

And the “US11 protein level in infected cells” value (CMV AD169)?
Its value is “lower levels of US11”.

With `CC[C@]1(O)C[C@@H]2CN(CCc3c([nH]c4ccccc34)[C@@](C(=O)OC)(c3cc4c(cc3OC)N(C)[C@H]3[C@@](O)(C(=O)OC)[C@H](OC(C)=O)[C@]5(CC)C=CCN6CC[C@]43[C@@H]65)C2)C1` [Vinblastine sulfate] as the molecule, how does the activity at 5.6 µM (CMV AD169IE2-YFP [1]) read?
Its activity at 5.6 µM is 24.2 ± 0.48%.

For `C[C@@H]1O[C@@H](O[C@H]2C[C@@H](O)[C@]3(CO)[C@H]4[C@H](O)C[C@]5(C)[C@@H](C6=CC(=O)OC6)CC[C@]5(O)[C@@H]4CC[C@]3(O)C2)[C@H](O)[C@H](O)[C@H]1O` [ouabain], which “reduction of YFP intensity” value (CMV AD169IE2-YFP [1]) is on record?
Its value is at most 70%.

For `COc1ccc2c(c1OC)C(=O)O[C@@H]2[C@H]1c2c(cc3c(c2OC)OCO3)CCN1C` [Noscapine], which activity at 5.6 µM (CMV AD169IE2-YFP [1]) is on record?
The activity at 5.6 µM was 106%.
